ChEMBL document CHEMBL3102794, “Discovery of 2-pyridineformamide thiosemicarbazones as potent antiausterity agents” (2014)
Active and inactive are the calls of the source. No cut-off for these calls is given here.

Experiments:
[1] = Cytotoxicity against human PANC1 cells in nutrient-deprived medium after 24 hrs by WST-8 assay; assay type: functional, PANC-1
How it was run: (§1)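 PANC-1 cells were seeded at 1.5 × 10^4/well and grown 24 h in DMEM at 37 °C, 5% CO2. They were washed with D-PBS, then exposed to serial dilutions in DMEM or NDM for 24 h, with control and blank wells. Viability was read by WST-8 (10% in DMEM, 3 h, A450), averaged over three wells: (test−blank)/(control−blank)×100.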

[2] = system: PANC-1; assay: Cytotoxicity against human PANC1 cells after 24 hrs by WST-8 assay in presence of DMEM; assay type: functional, cell-based; how it was run: as §1
[3] = system: PANC-1; assay: Ratio of arctigenin PC50 to compound PC50 for human PANC1 cells; assay type: functional
[4] = organism: Homo sapiens; assay: Inhibition of AKT (unknown origin) phosphorylation at S437 at 1 to 100 uM after 4 hrs by Western blotting analysis in presence of nutrient-deprived medium
How it was run: (§2)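 Proteins were separated by SDS-PAGE (0.1% SDS) and transferred to PVDF. Membranes were blocked, washed in PBS with 0.1% polysorbate 20, and incubated overnight at room temperature with primary antibodies. HRP-conjugated secondary antibody was applied for 45 min at room temperature, and bands were detected by enhanced chemiluminescence.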

[5] = system: PANC-1; assay: Induction of apoptosis in human PANC1 cells in nutrient-deprived medium assessed as late apoptotic and necrotic cells at 1 uM after 24 hrs by ethidium bromide/acridine orange staining-based fluorescence microscopy relative to control; assay type: functional, cell-based
How it was run: (§3)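 Cells were seeded at 1 × 10^6 per 60 mm dish and allowed to attach for 24 h. They were washed twice and treated with 1 µM in DMEM or NDM for 24 h. EB/AO dye mixture (100 µg/ml each, in PBS) was added, and cells were imaged in fluorescent and phase-contrast modes at 40× objective. AO marks viable cells green; EB marks late apoptotic/necrotic cells red.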

[6] = system: PANC-1; assay: Induction of apoptosis in human PANC1 cells in nutrient-deprived medium assessed as translocation of phosphatidylserine to external surface at 1 uM after 12 hrs by Annexin V-FITC/propidium iodide staining-based fluorescence microscopy; assay type: functional, cell-based
[7] = system: PANC-1; assay: Induction of apoptosis in human PANC1 cells in nutrient-deprived medium assessed as cell swelling at 1 uM after 24 hrs by phase contrast microscopy relative to control; assay type: functional, cell-based; how it was run: as §3
[8] = biological target: T1, Caspase-3 (Homo sapiens) (UniProt P42574); assay: Induction of caspase3 (unknown origin) cleavage after 4 hrs by Western blotting analysis in presence of nutrient-deprived medium; how it was run: as §2
T1 sequence (whole entry): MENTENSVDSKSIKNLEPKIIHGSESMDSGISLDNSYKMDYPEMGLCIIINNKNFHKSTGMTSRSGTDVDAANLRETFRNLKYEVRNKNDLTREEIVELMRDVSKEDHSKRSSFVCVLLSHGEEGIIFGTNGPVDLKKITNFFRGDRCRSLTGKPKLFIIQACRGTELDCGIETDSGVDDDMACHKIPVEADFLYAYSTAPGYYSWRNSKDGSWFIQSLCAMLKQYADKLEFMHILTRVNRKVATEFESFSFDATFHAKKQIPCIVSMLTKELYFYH

[9] = system: PANC-1; assay: Induction of apoptosis in human PANC1 cells in nutrient-deprived medium assessed as rupture of cell membrane at 1 uM after 24 hrs by phase contrast microscopy relative to control; assay type: functional, cell-based; how it was run: as §3
[10] = organism: Homo sapiens; assay: Inhibition of AKT (unknown origin) phosphorylation at T308 at 1 to 100 uM after 4 hrs by Western blotting analysis in presence of nutrient-deprived medium; how it was run: as §2
[11] = biological target: T1, Caspase-3 (Homo sapiens); assay: Induction of caspase3 (unknown origin) cleavage after 4 hrs by Western blotting analysis in presence of DMEM; how it was run: as §2
[12] = organism: Homo sapiens; assay: Inhibition of AKT (unknown origin) phosphorylation at S437 at 100 uM after 4 hrs by Western blotting analysis in presence of DMEM; how it was run: as §2
[13] = organism: Homo sapiens; assay: Inhibition of AKT (unknown origin) phosphorylation at T308 at 100 uM after 4 hrs by Western blotting analysis in presence of DMEM; how it was run: as §2
[14] = system: PANC-1; assay: Induction of apoptosis in human PANC1 cells in nutrient-deprived medium assessed as disruption of cell organelles at 1 uM after 24 hrs by phase contrast microscopy relative to control; assay type: functional, cell-based; how it was run: as §3

## COc1cc(C[C@H]2C(=O)OC[C@@H]2Cc2ccc(OC)c(OC)c2)ccc1O [ARCTIGENIN]
[1]
  PC50: 0.85 µM

## Nc1ccn([C@@H]2O[C@H](CO)[C@@H](O)C2(F)F)c(=O)n1 [GEMCITABINE]
[2]
  Activity: inactive
[1]
  PC50: >200 µM

## N/C(=N\NC(=S)N1CCCC1)c1ccccn1
[1]
  PC50: 0.78 µM

## Cc1ccnc(/C(N)=N/NC(=S)N2CCCCC2)c1
[1]
  PC50: 1.8 µM

## N/C(=N\NC(=S)N1CCCCC1)c1ccccn1
[1]
  PC50: 1.6 µM

## Cc1ccnc(/C(N)=N/NC(=S)N2CCCCCC2)c1
[1]
  PC50: 1.7 µM

## Cc1ccnc(/C(N)=N/NC(=S)N2CCCC2)c1
[3]
  Ratio: 2
[1]
  PC50: 0.37 µM

## N/C(=N\NC(=S)N1CCCCCC1)c1ccccn1
[1]
  PC50: 1.4 µM

## Cc1ccnc(/C(N)=N/NC(=S)N2CCOCC2)c1
[1]
  PC50: 1.8 µM

## CC(=O)O[C@H]1C(=O)[C@@]2(C)[C@H]([C@H](OC(=O)c3ccccc3)[C@]3(O)C[C@H](OC(=O)[C@H](O)[C@@H](NC(=O)c4ccccc4)c4ccccc4)C(C)=C1C3(C)C)[C@]1(OC(C)=O)CO[C@@H]1C[C@@H]2O [PACLITAXEL]
[1]
  PC50: >200 µM

## N/C(=N\NC(=S)N1CCOCC1)c1ccccn1
[1]
  PC50: 1.6 µM

## N/C(=N\NC(=S)N1CCSCC1)c1ccccn1
[1]
  PC50: 1.9 µM

## Cc1ccnc(/C(N)=N/NC(=S)N2CCN(c3ccccn3)CC2)c1
[1]
  PC50: 0.68 µM

## N/C(=N\NC(=S)N1CCN(c2ccccn2)CC1)c1ccccn1
[4]
  inhibition: inactive
[5]
  Activity: Active
[6]
  Activity: Active
[7]
  Activity: Active
[8]
  Activity: Dose-dependent effect
[9]
  Activity: Active
[10]
  inhibition: inactive
[11]
  Activity: Dose-dependent effect
[12]
  inhibition: inactive
[13]
  inhibition: inactive
[1]
  PC50: 0.78 µM
[14]
  Activity: Active

## Cc1ccnc(/C(N)=N/NC(=S)N2CCSCC2)c1
[1]
  PC50: 1.9 µM
